The species entered for assay [1] is Rattus norvegicus. The assay is described as follows: Agonist/antagonist and antinociceptive profile was assessed in a hotplate assay. The format is functional.
In assay [2] the test system is Rattus norvegicus. The assay is described as follows: Antagonist and antinociceptive profile was evaluated in a paraphenylquinone assay after subcutaneous injection. The format is functional.
Assay [3] relates to Monkey. The assay is described as follows: Antagonist action in tail-flick antagonism vs morphine, in rhesus monkeys. Compound was injected subcutaneously; Not active. The format is functional, organism-based. The note with it: Cercopithecidae.
The test system of assay [4] is Rattus norvegicus. The assay is described as follows: Effective dose for apomorphine induced circling behavior was determined in rats after subcutaneous administration of the compound. In kind it is functional.
Assay [5] is filed under the species Rattus norvegicus. Briefly: Tail-flick assay was performed to determine antinociceptive profile of the compound. On the set-up: unit not given here. The format is functional. Background: Thermal pain tests record how soon the animal reacts.
Assay [6] has as its target T1, D(2) dopamine receptor (Rattus norvegicus, UniProt P61169). Briefly: Neuroleptic activity in terms of [3H]spiroperidol binding to Dopamine receptor D2 in rat striatal membrane. The format is cell membranes. The essentials:
(§1)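 Striatal membranes from male Sprague-Dawley rats (1.4 mg protein/mL) were used in 50 mM Tris-HCl pH 7.1 with 0.1% ascorbate, 10 μM pargyline, 120 mM NaCl, 5 mM KCl and 1 mM each of CaCl2 and MgCl2. Incubation was with […], 20 min at 37 °C. Nonspecific binding was defined by 10⁻⁶ M haloperidol, with filtration and scintillation counting.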

Assay [7] concerns Monkey. Briefly: Antagonist action in tail-flick antagonism vs morphine, in rhesus monkeys. Compound was injected subcutaneously. The note with it: Cercopithecidae, in Macaca mulatta, sc. In kind it is functional.
Assay [8] has as its target T2, Mu-type opioid receptor (Rattus norvegicus, UniProt P33535). Briefly: Opioid activity in terms of inhibition of [3H]dihydromorphine binding to Opioid receptor mu 1 in rat brain membrane. In kind it is cell membranes. The essentials:
(§2)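 Whole-brain membranes, cerebellum removed, from male Sprague-Dawley rats (1 mg protein/mL) in 50 mM Tris-HCl pH 7.4 were preincubated 60 min at 25 °C. [3H]dihydromorphine was added to a […], with varying drug concentrations, for 60 min at 25 °C. Nonspecific binding was defined by 10⁻⁵ M naloxone, with GF/B filtration and scintillation counting.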

The target of assay [9] is T2, Mu-type opioid receptor. Briefly: Opioid activity in terms of inhibition of [3H]dihydromorphine binding to opioid receptor mu in rat brain membrane. In kind it is cell membranes. A digest of the protocol:
as §2

Assay [10] deals with T1, D(2) dopamine receptor. The assay is described as follows: Neuroleptic activity in terms of [3H]spiroperidol binding to dopamine receptor D2 in rat striatal membrane. The format is cell membranes. The essentials:
as §1

Assay [11] has as its system Rattus norvegicus. The assay is described as follows: Effective dose for apomorphine induced circling behavior was determined in rats after subcutaneous administration of the compound. The format is functional. The note with it: sc.
The test system of assay [12] is Rattus norvegicus. Briefly: Antagonist and antinociceptive profile was evaluated in a paraphenylquinone assay after subcutaneous injection. The note with it: sc.
Assay [13] relates to Monkey. Briefly: Antagonist action in tail-flick antagonism vs morphine, in rhesus monkeys, compound was injected subcutaneously; Not Active. The format is functional, organism-based. The note with it: Cercopithecidae.
For assay [14], the species on record is Rattus norvegicus. Briefly: Agonist/antagonist and antinociceptive profile was assessed in a hotplate assay.
Where [15] appears, read: Rattus norvegicus, read-out: ED50.
[16] abbreviates: Rattus norvegicus, sc, read-out: ED50.

Each structure is given as a SMILES string. Activity calls are given as the source filed them. The calls are words filed in the database; no cut-off is given here. Bounds are passed on as bounds.

T1 sequence (P61169 whole entry): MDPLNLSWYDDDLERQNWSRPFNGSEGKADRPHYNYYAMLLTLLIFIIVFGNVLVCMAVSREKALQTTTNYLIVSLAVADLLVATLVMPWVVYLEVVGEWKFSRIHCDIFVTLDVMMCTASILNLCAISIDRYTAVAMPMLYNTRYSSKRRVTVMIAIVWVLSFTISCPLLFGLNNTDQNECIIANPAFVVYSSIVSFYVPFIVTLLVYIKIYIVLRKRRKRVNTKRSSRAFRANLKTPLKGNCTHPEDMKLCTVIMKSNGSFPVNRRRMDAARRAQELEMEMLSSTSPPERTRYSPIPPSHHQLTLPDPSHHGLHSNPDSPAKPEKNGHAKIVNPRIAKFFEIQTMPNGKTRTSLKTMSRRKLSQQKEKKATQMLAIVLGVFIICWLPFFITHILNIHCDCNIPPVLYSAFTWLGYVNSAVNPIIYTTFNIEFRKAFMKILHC
T2 sequence (P33535 whole entry): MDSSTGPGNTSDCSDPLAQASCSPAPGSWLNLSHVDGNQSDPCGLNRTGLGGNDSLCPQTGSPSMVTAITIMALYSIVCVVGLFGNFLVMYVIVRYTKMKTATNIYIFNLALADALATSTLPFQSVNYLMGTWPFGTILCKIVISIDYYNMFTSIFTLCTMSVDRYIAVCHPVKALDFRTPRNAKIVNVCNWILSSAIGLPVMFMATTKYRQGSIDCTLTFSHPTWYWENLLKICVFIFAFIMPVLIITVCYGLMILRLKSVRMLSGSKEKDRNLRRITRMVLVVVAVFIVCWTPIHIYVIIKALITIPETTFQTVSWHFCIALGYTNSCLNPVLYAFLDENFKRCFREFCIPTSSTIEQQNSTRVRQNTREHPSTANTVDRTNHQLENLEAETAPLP

On to `CCC(=O)O[C@]1(c2ccccc2)CCN(CCCC(=O)c2ccc(F)cc2)C[C@H]1C`, for which the figures for the ED50 in the assay listed under Rattus norvegicus [1] (setting [15]), in the assay with Rattus norvegicus [2] (setting [16]) and in the assay with Rattus norvegicus [4] (setting [16]) were > 72.9 µmol/kg, 2.9 µmol/kg and > 12 µmol/kg, respectively. Moreover, the ED50 result with Monkey [3] is “inactive”. Also, the Activity in the assay listed under Rattus norvegicus [5] is >60.8. On D(2) dopamine receptor [6], this molecule displayed an IC50 of 147 nM.

For `CCC(=O)O[C@@]1(c2ccccc2)CCN(CCCC(=O)c2ccc(F)cc2)CC1C` (mixture of isomers), the ED50 in the assay on Monkey [7] is > 60.8 µmol/kg; in the assay filed under Rattus norvegicus [1] (setting [15]), 1.6 µmol/kg; in the assay on Rattus norvegicus [2] (setting [16]) it was 0.2 µmol/kg; with Rattus norvegicus [4], 3.9 µM/kg. Also, in the assay listed under Rattus norvegicus [5], the Activity was found to be 1.7. Moreover, the IC50 on D(2) dopamine receptor [6] was determined as 53.8 nM; at Mu-type opioid receptor [8], 9.5 nM.

As to `CCC(=O)O[C@@]1(c2ccccc2)CCN(CCCC(=O)c2ccc(F)cc2)CC1C` (single isomer, unassigned; (+)), the ED50 in the assay filed under Rattus norvegicus [1] turned out to be 0.9 µM/kg; in the assay on Rattus norvegicus [2] it was 0.2 µM/kg; in the assay with Rattus norvegicus [4], 1.6 µM/kg. The IC50 came out at 6.1 nM on Mu-type opioid receptor [9] and 43.3 nM on D(2) dopamine receptor [10]. Also, the Activity in the assay filed under Rattus norvegicus [5] came to 0.8.

In the assay on Rattus norvegicus [11], `O=C(CCCN1CCC(O)(c2ccc(Cl)cc2)CC1)c1ccc(F)cc1` [HALOPERIDOL] registered an ED50 of 0.1 µmol/kg.

Take `CN1CC[C@]23c4c5ccc(O)c4O[C@H]2[C@@H](O)C=C[C@H]3[C@H]1C5` [MORPHINE]: the results for the ED50 with Rattus norvegicus [12] and in the assay listed under Rattus norvegicus [14] were 0.4 µmol/kg and 2.9 µmol/kg, respectively. Also, the ED50 result with Monkey [13] was “inactive”. This molecule also displayed an Activity in the assay filed under Rattus norvegicus [5] of 10.6.

One may read the IC50 as the point on the concentration scale where inhibition reaches its midpoint.
